Type in all cases: cell-based
Data set [1] addresses T1, Potassium voltage-gated channel subfamily KQT member 4 (Homo sapiens, UniProt P56696).
T1 sequence (P56696 whole entry): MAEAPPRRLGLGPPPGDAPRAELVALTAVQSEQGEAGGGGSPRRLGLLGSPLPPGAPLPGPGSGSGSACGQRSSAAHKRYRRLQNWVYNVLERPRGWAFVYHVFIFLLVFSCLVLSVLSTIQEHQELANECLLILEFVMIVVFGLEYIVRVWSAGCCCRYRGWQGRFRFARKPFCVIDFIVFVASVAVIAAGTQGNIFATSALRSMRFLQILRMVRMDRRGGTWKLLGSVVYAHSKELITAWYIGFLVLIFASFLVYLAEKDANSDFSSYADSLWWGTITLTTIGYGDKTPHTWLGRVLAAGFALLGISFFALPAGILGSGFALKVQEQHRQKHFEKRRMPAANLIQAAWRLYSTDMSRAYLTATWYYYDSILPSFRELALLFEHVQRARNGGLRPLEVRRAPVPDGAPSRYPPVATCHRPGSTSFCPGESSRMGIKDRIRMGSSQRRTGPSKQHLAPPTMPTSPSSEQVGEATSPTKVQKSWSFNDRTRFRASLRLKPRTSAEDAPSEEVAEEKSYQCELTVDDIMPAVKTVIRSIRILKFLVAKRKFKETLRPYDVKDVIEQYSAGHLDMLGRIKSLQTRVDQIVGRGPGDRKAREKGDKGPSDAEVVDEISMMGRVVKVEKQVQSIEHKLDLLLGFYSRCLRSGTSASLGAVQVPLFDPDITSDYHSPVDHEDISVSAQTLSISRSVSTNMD
The data set can be described thus: (§1) Activation of human homomeric KCNQ4 expressed in CHOK1 cells at -10 mV by whole cell patch clamp assay. In outline:
(§2)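 Whole-cell voltage clamp of CHO-K1 cells expressing homomeric KCNQ4. Holding potential −80 mV with depolarizing steps; current read at −10 mV before and after compound at several concentrations. EC50 derived from the concentration–response relationship, with the Hill coefficient reported.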
For orientation: In patch-clamp work, channel activity is measured electrically.

For data set [2], the target named is T2, Potassium voltage-gated channel subfamily KQT member 4 (Homo sapiens) (UniProt P56696).
T2 sequence (whole entry): T1 sequence (P56696 whole entry)
Described as §1. In outline: as §2

The target in data set [3] is Potassium voltage-gated channel subfamily KQT member 2 (Rattus norvegicus) (UniProt O88943). Description: Activity at rat KCNQ2 expressed in CHOK1 cells assessed as ratio of amplitude of outward current in presence of test compound to amplitude of outward current in absence of test compound at 10 uM at +60 mV by whole cell patch clamp assay. The gist of the method: (§3)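 CHO-K1 cells individually transfected with a single KCNQ subtype; whole-cell voltage clamp. Held at −80 mV, stepped from −90 to +60 mV in 10 mV increments (1500 ms), then to −120 mV for 500 ms. Outward current at −10 or +60 mV measured before (I0) and after (I) 10 μM compound; I/I0 >1 counts as activation. More than four cells per compound.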
Chain of Potassium voltage-gated channel subfamily KQT member 2 (Rattus norvegicus) (O88943 whole entry): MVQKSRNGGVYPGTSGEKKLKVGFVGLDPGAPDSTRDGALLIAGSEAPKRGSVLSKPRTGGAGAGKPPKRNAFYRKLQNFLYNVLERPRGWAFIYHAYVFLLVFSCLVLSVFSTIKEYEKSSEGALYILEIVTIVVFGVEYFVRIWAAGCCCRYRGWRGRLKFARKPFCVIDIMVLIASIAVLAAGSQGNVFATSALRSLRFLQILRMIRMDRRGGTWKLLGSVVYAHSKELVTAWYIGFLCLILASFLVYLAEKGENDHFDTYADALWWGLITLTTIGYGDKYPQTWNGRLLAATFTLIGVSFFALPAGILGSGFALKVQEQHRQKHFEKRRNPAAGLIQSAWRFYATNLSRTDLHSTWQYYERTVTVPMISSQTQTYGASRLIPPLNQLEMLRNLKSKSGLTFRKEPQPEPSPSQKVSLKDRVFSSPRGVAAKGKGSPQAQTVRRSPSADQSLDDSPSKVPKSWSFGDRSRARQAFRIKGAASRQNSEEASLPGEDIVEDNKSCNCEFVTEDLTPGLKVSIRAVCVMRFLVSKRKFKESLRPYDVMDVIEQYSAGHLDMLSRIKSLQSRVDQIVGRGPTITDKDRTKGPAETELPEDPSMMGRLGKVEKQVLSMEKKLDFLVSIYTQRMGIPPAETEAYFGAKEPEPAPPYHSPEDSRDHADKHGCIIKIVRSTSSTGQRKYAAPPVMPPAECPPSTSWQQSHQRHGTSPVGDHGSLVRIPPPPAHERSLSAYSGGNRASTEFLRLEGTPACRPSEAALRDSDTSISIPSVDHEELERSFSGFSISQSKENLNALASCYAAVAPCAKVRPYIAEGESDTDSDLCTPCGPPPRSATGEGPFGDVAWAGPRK

Data set [4] shares this target. Description: Activity at rat KCNQ2 expressed in CHOK1 cells assessed as ratio of amplitude of outward current in presence of test compound to amplitude of outward current in absence of test compound at 10 uM at -10 mV by whole cell patch clamp assay. In outline:
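CHO-K1 cells expressing the channel, whole-cell voltage clamp, compound at 10 μM. Read-out is the outward current ratio I/I0 with and without compound, taken at −10 mV. I/I0 > 1 counts as activation and < 1 as inhibition. More than four cells per compound.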

In data set [5] the target is Potassium voltage-gated channel subfamily KQT member 5 (Homo sapiens, UniProt Q9NR82). Description: Activity at human KCNQ5 expressed in CHOK1 cells assessed as ratio of amplitude of outward current in presence of test compound to amplitude of outward current in absence of test compound at 10 uM at +60 mV by whole cell patch clamp assay. The gist of the method:
as §3

The target in data set [6] is Potassium voltage-gated channel subfamily KQT member 2 (Rattus norvegicus, UniProt O88943). Description: Activation of rat homomeric KCNQ2 expressed in CHOK1 cells increase in current amplitude at 30 uM at -10 mV by whole cell patch clamp assay relative to control. In outline:
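CHO-K1 cells expressing homomeric KCNQ2, recorded by whole-cell voltage clamp. Holding potential −80 mV with step depolarizations; current amplitude at −10 mV compared before and after compound across 1–30 μM, reported as percent change in current.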

Structures are written as SMILES.

In general, EC50 refers to the concentration that produces a half-maximal response. Read a high EC50 as lower potency in that assay.

Chain of Potassium voltage-gated channel subfamily KQT member 2 (O88943 whole entry): as above
Chain of Potassium voltage-gated channel subfamily KQT member 5 (Q9NR82 whole entry): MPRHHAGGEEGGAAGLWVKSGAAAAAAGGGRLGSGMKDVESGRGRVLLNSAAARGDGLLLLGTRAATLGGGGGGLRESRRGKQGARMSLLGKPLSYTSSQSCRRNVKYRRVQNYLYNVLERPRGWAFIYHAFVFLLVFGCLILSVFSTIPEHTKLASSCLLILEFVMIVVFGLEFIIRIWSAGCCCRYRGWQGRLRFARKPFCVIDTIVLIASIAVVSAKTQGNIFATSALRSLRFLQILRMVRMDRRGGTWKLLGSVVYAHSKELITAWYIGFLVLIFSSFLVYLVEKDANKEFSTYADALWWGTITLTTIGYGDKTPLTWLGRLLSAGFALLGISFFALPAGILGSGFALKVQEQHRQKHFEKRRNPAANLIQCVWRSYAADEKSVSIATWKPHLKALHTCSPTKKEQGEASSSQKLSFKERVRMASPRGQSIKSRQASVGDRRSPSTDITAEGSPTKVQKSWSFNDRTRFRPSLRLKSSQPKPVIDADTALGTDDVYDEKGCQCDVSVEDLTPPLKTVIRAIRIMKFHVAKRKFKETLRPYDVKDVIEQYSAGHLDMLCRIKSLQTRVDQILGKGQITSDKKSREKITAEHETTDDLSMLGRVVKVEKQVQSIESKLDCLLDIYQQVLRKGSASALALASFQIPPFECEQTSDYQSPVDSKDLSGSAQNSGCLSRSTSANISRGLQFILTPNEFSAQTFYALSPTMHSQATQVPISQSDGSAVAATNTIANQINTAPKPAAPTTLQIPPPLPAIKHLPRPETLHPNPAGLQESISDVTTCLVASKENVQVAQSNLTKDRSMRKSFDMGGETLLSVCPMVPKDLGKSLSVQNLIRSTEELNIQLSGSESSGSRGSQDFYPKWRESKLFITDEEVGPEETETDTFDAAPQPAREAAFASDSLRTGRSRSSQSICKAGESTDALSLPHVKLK

Regarding `C#CCN(Cc1ccc(F)cc1)c1ccc(NC(=O)OCC)c(NC(=O)OCC)c1`, a half-maximal response in data set [1] (EC50) required 890 nM. Further, the Activity result in data set [2] is “Dose-dependent effect”; in data set [6] it was 2%. The Ratio is 0.8 in data set [3], 0.94 in data set [4] and 4.8 in data set [5].

The record behind these values is ChEMBL document CHEMBL4382285, “Discovery of Novel Retigabine Derivatives as Potent KCNQ4 and KCNQ5 Channel Agonists with Improved Specificity” (ACS Med Chem Lett, 2019).
